Bioassay records: PubChem BioAssay, several laboratories
TNF necrop inh = inhibitors of TNF-alpha triggered necroptosis, primary screen, cell-based, Jurkat FADD-/-, single concentration; Jurkat FADD-/- TNF necroptosis rescue, ATP luminescence, 24 h; 0 = TNF only, 100 = no-TNF cells; activation (protection from cell death), % at 10 µM; 220,000 tested, 0.068% active;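 active means activation, meaning protection from cell death, of at least 50% relative to plate controls; inactive means activation below 50%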;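 further: necroptosis triggered by 40 ng/mL TNF-alpha added together with compound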
L929 necroptosis = inhibitors of zVAD-triggered necroptosis, primary screen, L929 cells. L929 zVAD necroptosis rescue, ATP luminescence, 24 h; with zVAD 60 µM. viability rescue, % at 10 µM. 220,000 tested, 0.38% active. AID 1377, 2008;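 active means activation, scaled between plate controls, above about 75%, limit read from the data; inactive means activation under that limit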
Dynein cargo inh = inhibitors of GR-EGFP nuclear translocation, primary screen, dynein cargo transport inhibitor project, imaging, high-content, 3617.4 mouse cells; 220,000 tested, 0.47% active; z-score, hits read low; test concentration mostly 20 µM; stimulated with dexamethasone, 1 µM; active compounds read low;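 active means plate z-score of nuclear minus cytoplasmic receptor signal below a set negative limit, without overly bright fluorescence or cell loss, cut at about -3.5 in these data, passing the limit was not always enough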;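 further: z-score of nuclear minus cytoplasmic ring GR-EGFP intensity difference per well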
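Buffer or medium: tetracycline-free induction medium containing charcoal-stripped FBS / Reagent: dexamethasone agonist, 1.0 µM final, for 30 min / Technique: automated 10x imaging of fixed Hoechst-stained cells / Times: induction 48 h, compound 1 h, agonist 30 min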
Beta2AR agonist = beta2AR agonists driving receptor internalization, primary screen, cell-based, FAP fluorogen, flow cytometry | 340,000 tested, 0.43% active | AID 504454, 2011 | Beta-2 adrenergic receptor (Homo sapiens), P07550 | Am2.2-beta2AR cells | response, % (no concentration beside the values);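 active means response above a set limit, near 3 SD of response in nonfluorescent compounds, cut at about 42% in these data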
Mdm2 ligase inh = MDM2-luciferase reporter signal enhancers, primary screen, MDM2 E3 ligase inhibitor project, cell-based, luminescence, 1536-well. E3 ubiquitin-protein ligase Mdm2 (Homo sapiens), Q00987. cell-based MDM2 ubiquitination luciferase reporter, 2 h; 0 = plate control, 100 = twice control, blank-subtracted. signal enhancement, % at 5 µM. 210,000 tested, 0.11% active. AID 1230, 2008;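 active means signal enhancement of 30% or more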;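 further: luminescence tracks abundance of the self-degrading MDM2-luciferase fusion protein; higher signal means inhibition of MDM2 E3 ligase activity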
Target sequence (Q00987 whole entry, looked up, the tested form may be a part): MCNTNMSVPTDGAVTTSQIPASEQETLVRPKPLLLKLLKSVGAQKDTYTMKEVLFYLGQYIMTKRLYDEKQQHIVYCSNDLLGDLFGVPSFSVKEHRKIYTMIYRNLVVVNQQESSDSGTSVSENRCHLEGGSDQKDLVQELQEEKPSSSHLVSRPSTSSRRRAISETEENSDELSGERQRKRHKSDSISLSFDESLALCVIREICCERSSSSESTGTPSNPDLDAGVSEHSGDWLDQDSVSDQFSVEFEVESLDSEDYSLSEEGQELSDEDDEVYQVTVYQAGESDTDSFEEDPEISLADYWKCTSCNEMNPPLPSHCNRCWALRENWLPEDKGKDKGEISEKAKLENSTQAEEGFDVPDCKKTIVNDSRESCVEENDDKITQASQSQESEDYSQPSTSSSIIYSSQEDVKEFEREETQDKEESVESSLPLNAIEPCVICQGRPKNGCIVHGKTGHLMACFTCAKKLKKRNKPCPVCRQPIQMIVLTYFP
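Test system: mammalian cells stably expressing self-ubiquitinating, self-degrading MDM2 E3–luciferase fusion; Amount: 2000 cells in each well; Medium: DMEM; Schedule: 4 h settle plus 2 h compound, 37 °C; Technique: SteadyLite luciferase luminescence after 15 min room-temperature reagent incubation; Benchmarks: plate control and blank wells.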
zVAD necrop conf = inhibitors of zVAD-triggered necroptosis in L929, confirmation, L929 cells, duplicate runs; L929 zVAD-induced necroptosis rescue, ATP luminescence, 24 h; AID 463117, 2010; shares compounds with L929 necroptosis; 760 tested, 16% active; activation (protection from necroptosis), % at 10 µM;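 active means mean protection from necroptosis of at least 50% over duplicate tests; inactive means mean protection below 50%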
Numbers stand for hits; i = inactive; nt = no result shown. Rows were chosen to be rich in hits. Some 0.97% of all compounds tested hit in one or more screens of this group.

SMILES	TNF necrop inh	L929 necroptosis	Dynein cargo inh	Beta2AR agonist	Mdm2 ligase inh	zVAD necrop conf
CCN(CC)C(=O)CCCSc1nnc(Nc2ccccc2F)s1	i	i	i	i	i	nt
CC1CCCN(Cc2c(O)ccc3c(=O)c(-c4nc5ccccc5s4)c(N)oc23)C1 (stereo unspecified)	i	78.0	i	i	i	i
CC(C)(C)NC(=O)CN(C(=O)CCC(=O)Nc1nccs1)c1ccc(F)c(Cl)c1	nt	nt	nt	i	nt	nt
Nc1nonc1-n1nnc(C(=O)N/N=C/c2ccc(Br)cc2)c1CSC1=NCCS1	i	77.8	i	i	i	i
Cn1c(=O)n(C)c2cc(NC(=O)CCl)ccc21	i	83.5	i	i	i	i
O=C1NCCCN1Cc1ccc(F)cc1	i	i	i	i	i	nt
C/C=C(/C)C(=O)Nc1cccc(C2=NOC3(C2)C[C@H](C(N)=O)N(C(=O)Cc2ccc([N+](=O)[O-])cc2)C3)c1 (stereo partly specified)	i	i	i	i	i	nt
Nc1ncnc2oc(-c3ccco3)c(-c3ccco3)c12	i	79.1	i	i	i	i
CC1=NN(c2ccccc2)C(=O)/C1=C/C=C/c1ccc(N(C)C)cc1	i	i	i	i	i	nt
Cc1cc(C)nc(N2CCN(C(=O)CCC(=O)Nc3nnc(C(C)C)s3)CC2)n1	i	76.1	i	i	i	i
c1ccc(Nc2nc(N3CCCCC3)nc(N3CCNCC3)n2)cc1	i	77.3	i	i	i	i
COc1ccc(NC(=O)NC23CC4(C)CC(C)(CC(C)(C4)C2)C3)cc1	i	75.6	i	i	i	i
CC1(C)CC(=O)C=C(NCc2ccccc2)C1	i	i	i	i	i	nt
CC(C)C(=O)Nc1cccc(C(=O)Nc2nccs2)c1	i	76.6	i	i	i	i
CC(=O)c1c(C)[nH]c(C(=O)OCc2cccc(Cl)c2)c1C	i	78.7	i	i	i	i
COc1ccc(/C=C/C(=O)c2ccc[nH]2)cc1OC	i	88.8	i	i	i	i
CCOCCCNC(=O)c1c(N)n(-c2ccc3c(c2)OCO3)c2nc3ccccc3nc12	i	i	i	i	i	nt
O=C(/C=C/c1cn(-c2ccccc2)nc1-c1cccnc1)N1CCCC1	i	i	i	i	i	nt
COc1ccc(C(=O)NNC(=O)Nc2ccc(Cl)cc2)cc1	i	80.6	i	i	i	i
NC(=O)NNc1cccc(Cl)n1	i	i	i	i	i	nt
CCC(=O)N/N=C/c1ccc(-c2ccc([N+](=O)[O-])cc2)o1	i	i	i	i	i	nt
COC(=O)c1c(C)[nH]c(C(=O)OCc2ccc(F)cc2)c1C	i	78.8	i	i	i	i
N#CCCCN1C(=O)C(=C(C#N)C#N)c2ccccc21	i	76.1	i	i	i	i
CCNC(=O)c1ccccc1CCc1ccccc1	i	i	i	i	i	nt
N#Cc1c(N)n[nH]c1-c1cc2c([nH]1)CCCC2	i	87.5	i	i	i	i
SMILES	TNF necrop inh	L929 necroptosis	Dynein cargo inh	Beta2AR agonist	Mdm2 ligase inh	zVAD necrop conf
CNCc1ccccc1Sc1cccc(O)c1	i	i	i	i	i	nt
COCCNC(=S)NNC(=O)c1cccs1	i	i	i	i	i	nt
CC(C)=N/N=c1\scc(C)n1Cc1ccco1	i	i	i	i	i	nt
Clc1ccc(/C=N/Nc2ncnc3nc[nH]c23)cc1	i	78.1	i	i	i	i
O=C(Nc1ccc2c(c1)OCO2)C(c1ccccc1)N1CCCCC1 (stereo unspecified)	i	i	i	i	i	nt
COc1ccccc1CN1C[C@@H]2C[C@@H](c3[nH]c4ccc(C)cc4c3C)N3CCC[C@@]23C1=O	i	i	i	i	i	nt
CC(=O)Nc1ccc(C(=O)OCC(=O)NC(=O)NC2CCCCC2)cc1	i	80.2	i	i	i	i
CCOc1ccc(NC(=O)Nc2ccc(Br)cn2)cc1	i	75.0	i	i	i	i
S=c1[nH]ncn1NCc1ccc(Cl)cc1Cl	i	87.4	i	i	i	i
